In the M2OR odorant receptor database:

How the values were obtained:
Details in all cases: stereoisomer not certain
UniProt Q8VF52 = target: T1, UniProt Q8VF52
T1 sequence (whole entry): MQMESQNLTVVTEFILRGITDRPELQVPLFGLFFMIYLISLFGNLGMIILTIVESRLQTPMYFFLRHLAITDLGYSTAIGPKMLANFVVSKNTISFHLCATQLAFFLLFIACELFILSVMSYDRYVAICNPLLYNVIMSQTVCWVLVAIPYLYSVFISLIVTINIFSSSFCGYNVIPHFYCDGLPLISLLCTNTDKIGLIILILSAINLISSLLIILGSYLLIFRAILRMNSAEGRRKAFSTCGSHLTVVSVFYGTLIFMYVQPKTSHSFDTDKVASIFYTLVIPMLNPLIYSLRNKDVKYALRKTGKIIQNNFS
How it was run: (§1)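 Each entry records the cell line, G-protein, co-transfected protein and tags used. Methods varied with the source, often transient luciferase assays in mammalian cell lines. A receptor–molecule pair is called responsive (active) if the original authors judged its signal statistically different from baseline and non-responsive (inactive) otherwise.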

UniProt Q8VFM8 = target: T2, UniProt Q8VFM8
T2 sequence (whole entry): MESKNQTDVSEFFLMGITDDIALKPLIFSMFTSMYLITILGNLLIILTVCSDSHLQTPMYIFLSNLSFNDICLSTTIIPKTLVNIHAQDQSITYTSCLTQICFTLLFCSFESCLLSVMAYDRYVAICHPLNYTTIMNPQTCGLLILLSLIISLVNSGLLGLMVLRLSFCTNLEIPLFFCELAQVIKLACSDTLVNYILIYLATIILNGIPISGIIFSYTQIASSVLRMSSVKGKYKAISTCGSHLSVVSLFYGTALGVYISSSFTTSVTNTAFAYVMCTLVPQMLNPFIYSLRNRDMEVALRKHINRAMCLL
How it was run: as §1

UniProt Q8VFP5 = target: T3, UniProt Q8VFP5
T3 sequence (whole entry): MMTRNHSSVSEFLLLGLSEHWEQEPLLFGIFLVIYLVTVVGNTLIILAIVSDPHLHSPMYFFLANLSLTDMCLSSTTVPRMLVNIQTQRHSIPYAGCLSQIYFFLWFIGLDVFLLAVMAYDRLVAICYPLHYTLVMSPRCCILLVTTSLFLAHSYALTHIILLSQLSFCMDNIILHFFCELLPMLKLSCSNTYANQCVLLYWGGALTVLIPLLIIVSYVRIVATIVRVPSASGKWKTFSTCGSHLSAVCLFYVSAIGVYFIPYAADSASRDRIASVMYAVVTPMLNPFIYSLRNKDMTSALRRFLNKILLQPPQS
How it was run: as §1

UniProt Q8VG01 = target: T4, UniProt Q8VG01
T4 sequence (whole entry): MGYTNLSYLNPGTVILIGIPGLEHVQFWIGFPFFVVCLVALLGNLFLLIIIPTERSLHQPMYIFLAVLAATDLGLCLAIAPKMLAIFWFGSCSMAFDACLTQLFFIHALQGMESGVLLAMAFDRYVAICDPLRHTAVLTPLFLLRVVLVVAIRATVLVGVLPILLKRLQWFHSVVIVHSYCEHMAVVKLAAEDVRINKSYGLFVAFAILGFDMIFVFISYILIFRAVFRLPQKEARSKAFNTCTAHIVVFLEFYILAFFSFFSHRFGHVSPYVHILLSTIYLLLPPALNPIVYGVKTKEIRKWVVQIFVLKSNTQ
How it was run: as §1

UniProt Q8VG27 = target: T5, UniProt Q8VG27
T5 sequence (whole entry): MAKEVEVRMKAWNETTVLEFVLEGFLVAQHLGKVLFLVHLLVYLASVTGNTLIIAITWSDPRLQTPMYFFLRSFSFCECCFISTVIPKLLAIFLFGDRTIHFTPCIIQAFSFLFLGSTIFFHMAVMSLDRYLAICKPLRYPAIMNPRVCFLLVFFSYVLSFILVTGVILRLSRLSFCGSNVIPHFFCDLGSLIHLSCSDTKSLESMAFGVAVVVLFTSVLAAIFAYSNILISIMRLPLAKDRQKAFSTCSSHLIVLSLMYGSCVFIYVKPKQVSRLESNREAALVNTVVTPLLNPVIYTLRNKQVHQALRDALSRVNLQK
How it was run: as §1

UniProt Q8VG53 = target: T6, UniProt Q8VG53
T6 sequence (whole entry): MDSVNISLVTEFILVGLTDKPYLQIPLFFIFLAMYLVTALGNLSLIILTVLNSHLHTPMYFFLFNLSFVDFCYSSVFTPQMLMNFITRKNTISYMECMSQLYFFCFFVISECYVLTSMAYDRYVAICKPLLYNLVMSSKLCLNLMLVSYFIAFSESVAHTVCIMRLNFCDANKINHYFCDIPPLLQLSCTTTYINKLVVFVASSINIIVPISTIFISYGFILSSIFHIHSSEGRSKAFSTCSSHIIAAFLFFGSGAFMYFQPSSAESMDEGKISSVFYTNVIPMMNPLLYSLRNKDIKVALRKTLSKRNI
How it was run: as §1

UniProt Q8VG64 = target: T7, UniProt Q8VG64
T7 sequence (whole entry): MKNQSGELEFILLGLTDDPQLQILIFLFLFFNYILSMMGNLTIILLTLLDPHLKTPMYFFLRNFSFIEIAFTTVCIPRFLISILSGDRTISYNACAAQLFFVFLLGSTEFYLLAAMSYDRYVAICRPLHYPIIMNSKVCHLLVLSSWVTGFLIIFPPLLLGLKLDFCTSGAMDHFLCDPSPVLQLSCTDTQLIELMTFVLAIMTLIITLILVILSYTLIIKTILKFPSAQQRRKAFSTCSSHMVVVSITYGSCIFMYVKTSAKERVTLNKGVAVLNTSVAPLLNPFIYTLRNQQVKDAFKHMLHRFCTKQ
How it was run: as §1

UniProt Q8VGB9 = target: T8, UniProt Q8VGB9
T8 sequence (whole entry): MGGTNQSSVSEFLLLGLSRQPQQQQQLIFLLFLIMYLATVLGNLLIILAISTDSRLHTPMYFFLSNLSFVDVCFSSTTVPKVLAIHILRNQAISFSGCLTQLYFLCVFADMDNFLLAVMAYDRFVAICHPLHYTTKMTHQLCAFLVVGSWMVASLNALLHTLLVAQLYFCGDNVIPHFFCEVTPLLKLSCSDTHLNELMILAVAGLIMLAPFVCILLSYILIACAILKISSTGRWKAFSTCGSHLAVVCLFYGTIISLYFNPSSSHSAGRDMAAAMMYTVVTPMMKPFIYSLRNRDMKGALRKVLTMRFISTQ
How it was run: as §1

UniProt Q8VGC6 = target: T9, UniProt Q8VGC6
T9 sequence (whole entry): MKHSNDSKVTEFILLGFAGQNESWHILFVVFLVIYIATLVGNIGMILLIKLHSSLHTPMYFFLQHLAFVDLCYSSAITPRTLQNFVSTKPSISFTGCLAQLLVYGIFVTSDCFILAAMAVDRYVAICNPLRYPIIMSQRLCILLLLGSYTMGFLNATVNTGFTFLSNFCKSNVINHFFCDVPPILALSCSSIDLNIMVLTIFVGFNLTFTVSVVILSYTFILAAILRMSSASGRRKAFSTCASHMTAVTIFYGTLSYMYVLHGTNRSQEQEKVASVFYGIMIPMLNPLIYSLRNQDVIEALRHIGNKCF
How it was run: as §1

UniProt Q8VGJ3 = target: T10, UniProt Q8VGJ3
T10 sequence (whole entry): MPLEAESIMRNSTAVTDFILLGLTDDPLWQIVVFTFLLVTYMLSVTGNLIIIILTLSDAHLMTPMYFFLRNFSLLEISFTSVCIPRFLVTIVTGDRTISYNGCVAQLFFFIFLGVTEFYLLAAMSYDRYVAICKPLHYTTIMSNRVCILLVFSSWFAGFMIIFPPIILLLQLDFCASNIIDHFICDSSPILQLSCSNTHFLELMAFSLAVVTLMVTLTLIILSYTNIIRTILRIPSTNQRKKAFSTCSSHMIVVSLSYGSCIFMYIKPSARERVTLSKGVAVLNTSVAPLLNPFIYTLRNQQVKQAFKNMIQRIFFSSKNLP
How it was run: as §1

Measured: odorant receptor agonist call

O=Cc1ccc2c(c1)OCO2
inactive: all assays above

CSSC
inactive: all assays above

Oc1ccccc1Br
inactive: all assays above

CCCCC(Br)C(=O)O (stereo not given)
inactive: all assays above
